Bioassay records from PubChem.
KCNQ1 act = potentiators or activators of KCNQ1 channel, primary screen, cell-based, thallium flux, high-throughput; Potassium voltage-gated channel subfamily KQT member 1 (Homo sapiens), P51787; CHO-K1 KCNQ1, thallium flux FluxOR fluorescence; hits give high values; B-score at 10 µM; 310,000 compounds, 0.35% hits; AID 2648, 2010;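 active = fluorescence ratio B-score, a plate-corrected score, at least three library SD, with initial intensity B-score within 5 SD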
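System: Stable KCNQ1 CHO-K1 line | Incubation: 90 min dye loading and 20 min compound exposure, both at room temperature | Measure: Ratio B score | Medium: Assay buffer for compound exposure, DMSO matched across wells | Compound dosing: Single-concentration screen | Probe or stimulus: K+/Tl+ depolarizing stimulus | Measured by: Kinetic FluxOR fluorescence, 10 s baseline plus 110 s post-stimulus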
KCNQ1 inh = inhibitors of human KCNQ1 channel, primary screen, cell-based, thallium flux, high-throughput; CHO-K1 KCNQ1, FluxOR thallium flux fluorescence; hits give high values; AID 2642, 2010; B-score at 10 µM; 310,000 compounds, 1.3% hits; Potassium voltage-gated channel subfamily KQT member 1 (Homo sapiens), P51787;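 active = compounds whose thallium flux B-score, printed positive for inhibition, exceeds three library SD while starting fluorescence stays within three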;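 note: channel opened by potassium depolarization with thallium stimulus after 20 min compound exposure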
KCNK9 inh = KCNK9 potassium channel inhibitors, primary screen, HEK293 cells, thallium flux; B-score at 10 µM; 310,000 compounds, 1.2% hits; AID 488922, 2010; FluxOR thallium flux fluorescence; hits give low values;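 active = ratio B-score over 3 SD below the library mean, with starting fluorescence within 5 SD of its mean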;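 note: negative B-score means less thallium flux so channel inhibition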
KCNK3 inh = human KCNK3 channel inhibitors, primary screen, CHO cells, FluxOR thallium flux, B-score; Potassium channel subfamily K member 3 (Homo sapiens), O14649; FluxOR fluorescence; hits give low values; B-score at 10 µM; 340,000 compounds, 0.84% hits; AID 602410, 2012;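 active = B-score under library mean minus 4 SD, starting fluorescence ratio at most library mean plus 5 SD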;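 note: more negative B-score means stronger inhibition of thallium flux through KCNK3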
Target sequence (O14649 whole entry, looked up): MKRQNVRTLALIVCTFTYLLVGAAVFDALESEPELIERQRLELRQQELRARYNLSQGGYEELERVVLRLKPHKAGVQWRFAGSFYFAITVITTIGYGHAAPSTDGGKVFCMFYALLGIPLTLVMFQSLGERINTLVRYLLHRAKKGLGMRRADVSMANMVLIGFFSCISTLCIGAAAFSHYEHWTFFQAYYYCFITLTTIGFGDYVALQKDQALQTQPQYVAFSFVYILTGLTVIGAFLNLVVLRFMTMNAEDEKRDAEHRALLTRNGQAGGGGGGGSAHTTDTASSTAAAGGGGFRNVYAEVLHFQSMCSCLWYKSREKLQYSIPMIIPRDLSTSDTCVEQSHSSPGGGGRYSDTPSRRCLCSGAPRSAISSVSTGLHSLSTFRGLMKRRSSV
hERG rescue = hERG rescue from dofetilide block, primary screen, cell-based, CHO-hERG, FluxOR thallium flux, dofetilide IC70; Voltage-gated inwardly rectifying potassium channel KCNH2 (Homo sapiens), Q12809; dofetilide IC70 present; activation (rescue from dofetilide block), less the hit threshold, % at 10 µM; 310,000 compounds, 0.51% hits; AID 1511, 2009;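 active = activation above the mean of controls blocked by dofetilide plus 5 SD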;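 note: thallium influx through hERG after potassium depolarization seen as dye fluorescence rise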
KCNK9 inh conf = KCNK9 potassium channel inhibitors, confirmation, HEK293 cells, thallium flux, duplicate; shares compounds with KCNK9 inh; inhibition, % at 10 µM; FluxOR thallium flux fluorescence; 4,900 compounds, 43% hits;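 active = thallium signal inhibited by more than 5 SD of the compound-free buffer control wells, on both duplicate plates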;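 note: 0% = assay buffer control wells without compound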
Kir21 sel = mouse Kir2.1 channel inhibition, confirmation, selectivity assay for KCNK9 modulator project, cell-based, HEK293, thallium flux; shares compounds with KCNK9 inh; Kir2.1 cells, FluxOR thallium flux fluorescence; inhibition, % at 10 µM; 4,900 compounds, 4% hits;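 active = thallium signal drop more than 5 SD beyond the mean of the no-compound control wells, seen in both duplicate plates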;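 note: signal is fluorescence rise after thallium addition divided by baseline fluorescence; plate controls were assay buffer only for no effect and full block by chlorpromazine control for full effect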
HEK293 Tl ctr = thallium flux in non-induced HEK293 cells, confirmation, counter-screen for KCNK9 inhibitor project, cell-based, second counter screen, non-induced KCNK9-HEK293 | shares compounds with KCNK9 inh | FluxOR thallium flux | inhibition, % at 10 µM | 4,900 compounds, 40% hits | AID 492997, 2010;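 active = thallium signal drop beyond 5 SD of the untreated control mean, on both duplicate plates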;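 note: plate controls were buffer only IC0 wells for no effect and SID17386958 at its maximal inhibitory level for full effect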
Starred values were filed as active, the others as inactive; i = inactive; x = no result shown. The list is not random: actives were taken first. Their share in the collection is about 3.1%.

SMILES | KCNQ1 act | KCNQ1 inh | KCNK9 inh | KCNK3 inh | hERG rescue | KCNK9 inh conf | Kir21 sel | HEK293 Tl ctr
CC(=O)Nc1ccc(-c2nc3cc(Cl)ccc3o2)cc1 | i | i | i | i | -7 | x | x | x
CCCC(C(=O)Nc1ccc(S(=O)(=O)Nc2nccs2)cc1)c1ccccc1 (centres undefined) | x | x | x | i | x | x | x | x
CCOP(=O)(OCC)c1nc(-c2cccc3ccccc23)oc1N1CCOCC1 | i | i | i | i | -14 | x | x | x
O=C(NCCc1ccccc1)c1ccccc1Cl | i | i | i | i | -10 | x | x | x
O=[N+]([O-])c1ccc(Oc2c(F)c(F)nc(N3CCCC3)c2F)cc1 | i | 7* | i | i | -4 | i | i | i
Cc1ccc(-c2noc(CSc3nnc(Cc4ccccc4)n3-c3ccc(Cl)cc3)n2)cc1 | i | i | i | i | -10 | i | i | 31%*
O=C(Cn1ccc(=O)[nH]c1=O)Nc1ccc(O)c([N+](=O)[O-])c1 | x | x | x | i | x | x | x | x
Fc1ccccc1C1c2cccn2CCN1C(=S)Nc1cccc(Br)c1 (centres undefined) | i | i | -11* | i | -8 | 36%* | i | 48%*
COc1ccc(NC(=O)CSCC(=O)Nc2cc(Cl)ccc2N2CCCC2)cc1 | i | i | i | i | -17 | x | x | x
Cn1c2ccccc2c(=O)c2cc(C#Cc3ccc(N)cc3)ccc21 | i | i | -8.5* | i | -21 | 38%* | i | 26%*
COc1ccccc1N1CCN(C2CCCN(C(=O)c3cccc(-c4ccco4)c3)C2)CC1 (centres undefined) | i | i | i | i | -15 | i | i | i
Nc1ccc2c(c1)C(O)c1cccc(C(=O)O)c1-2 (centres undefined) | x | x | x | i | x | x | x | x
OC(COc1ccccc1)CN1CCC(Cc2ccccc2)CC1 (centres undefined) | i | i | i | i | -6 | x | x | x
CCN1CCN(S(=O)(=O)c2ccc(OC)c(NC(=O)c3ccccc3F)c2)CC1 | i | i | i | i | -7 | x | x | x
CCOc1ccccc1NC1=C(Cl)C(=O)N(c2ccc(OC)cc2)C1=O | i | i | -17* | i | -12 | 64%* | i | 42%*
C=CCSc1nc(-c2ccc(OC)cc2)c(C#N)c(=O)n1CC=C | i | i | -8.7* | i | -8 | i | i | i
Cc1ccc(C(=O)Nn2cnnc2)cc1S(=O)(=O)N1CCOCC1 | i | i | i | i | -9 | x | x | x
Cc1cc2nc(-c3ccc4c(c3)CCC4)ccn2n1 | i | i | i | i | -17 | i | i | i
CCCC(C)c1nnc(NC(=O)CCS(=O)(=O)c2ccccc2)s1 (centres undefined) | i | i | i | i | -5 | i | i | i
Cc1ccccc1OCC(=O)O/N=C(\N)c1ccncc1 | i | i | i | i | -4 | x | x | x
COc1ccc(S(=O)(=O)N(C)C[C@H]2Oc3c(NC(=O)NC(C)C)cccc3C(=O)N([C@H](C)CO)C[C@@H]2C)cc1 | x | x | x | i | x | x | x | x
O=C(CCC(=O)N1CCSc2ccccc21)NC1CCCCC1 | i | i | i | i | -5 | x | x | x
COc1ccc2oc(=O)c(-c3csc(Nc4cccc(O)c4)n3)cc2c1 | i | 11* | -15* | i | -17 | 66%* | i | 28%*
